In ChEMBL document CHEMBL1151714 (J Med Chem, 2008):
The source made the active and inactive calls. The calls are words filed in the database; no cut-off is given here.

Assays:
[1] = tested on: Rattus norvegicus; assay: AUC (0 to infinity) in Sprague-Dawley rat at 30 mg/kg, po; assay type: ADME, organism-based, Plasma; parameters: dose 30 mg/kg, route oral, time infinity; conditions: in vivo
How it was run: (§1)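 Rats were given a single oral dose of 25 or 30 mg/kg. Maximum plasma concentration (Cmax), elimination half-life and AUC(0-∞) were derived. Oral bioavailability was also reported.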

[2] = tested on: MDA-MB-231; assay: Induction of cIAP1 degradation in human MDA-MB-231 cells at 10 nM after 24 hrs by Western blotting; assay type: functional, cell-based
How it was run: (§2)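 MDA-MB-231 cells were exposed to a range of concentrations for 24 hours. Whole-cell levels of cIAP-1, cleaved PARP and cleaved caspase-3 were then probed by Western blot.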

[3] = tested on: MDA-MB-231; assay: Reversal of human XIAP BIR3-mediated suppression of cytochrome c-induced caspase-3/-7 activity in human MDA-MB-231 cell lysate by cell free functional assay
How it was run: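 Caspase-3/-7 in cell lysates was activated by adding cytochrome c and dATP. Recombinant XIAP BIR3 protein at 0.5 μM was used to suppress activation, and recovery of caspase-3/-7 activity was measured across compound doses. Activity was read at the 30-minute time point and expressed relative to maximum activation.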

[4] = tested on: Rattus norvegicus; assay: Cmax in Sprague-Dawley rat at 30 mg/kg, po; assay type: ADME, organism-based; parameters: dose 30 mg/kg, route oral; conditions: in vivo
[5] = tested on: MDA-MB-231; assay: Induction of caspase 3 processing in human MDA-MB-231 cells at 100 nM after 24 hrs by Western blotting; assay type: functional, cell-based; how it was run: as §2
[6] = tested on: Rattus norvegicus; assay: Half life in Sprague-Dawley rat at 30 mg/kg, po; assay type: ADME, organism-based; parameters: dose 30 mg/kg, route oral; conditions: in vivo
How it was run: (§3)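 Rat pharmacokinetics after a single oral dose. Compounds were given at 25 or 30 mg/kg. Cmax, elimination half-life and AUC(0-∞) were determined, and oral bioavailability was calculated. Values are reported as mean ± deviation.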

[7] = tested on: MDA-MB-231; assay: Induction of PARP cleavage in human MDA-MB-231 cells at 100 nM after 24 hrs by Western blotting; assay type: functional, cell-based; how it was run: as §2
[8] = tested on: Rattus norvegicus; assay: Bioavailability in Sprague-Dawley rat at 30 mg/kg, po; assay type: ADME, organism-based; conditions: in vivo; how it was run: as §3
[9] = target: Baculoviral IAP repeat-containing protein 3 (Homo sapiens, UniProt Q13489); assay: Displacement of fluorescently tagged SM5F from human cIAP-2 BIR3 expressed in Escherichia coli BL21 cells by fluorescence polarization assay
[10] = tested on: Rattus norvegicus; assay: AUC (0 to infinity) in Sprague-Dawley rat at 25 mg/kg, po; assay type: ADME, organism-based, Plasma; parameters: time infinity, dose 25 mg/kg, route oral; conditions: in vivo; how it was run: as §1
[11] = tested on: Rattus norvegicus; assay: Cmax in Sprague-Dawley rat at 25 mg/kg, po; assay type: ADME, organism-based; parameters: dose 25 mg/kg, route oral; conditions: in vivo
[12] = tested on: Rattus norvegicus; assay: Bioavailability in Sprague-Dawley rat at 25 mg/kg, po; assay type: ADME, organism-based; conditions: in vivo; how it was run: as §3
[13] = tested on: Rattus norvegicus; assay: Half life in Sprague-Dawley rat at 25 mg/kg, po; assay type: ADME, organism-based; parameters: dose 25 mg/kg, route oral; conditions: in vivo; how it was run: as §3
[14] = tested on: MDA-MB-231; assay: cells; conditions: Homo sapiens, MDA-MB-231, 96 h

Baculoviral IAP repeat-containing protein 3, sequence (Q13489 whole entry): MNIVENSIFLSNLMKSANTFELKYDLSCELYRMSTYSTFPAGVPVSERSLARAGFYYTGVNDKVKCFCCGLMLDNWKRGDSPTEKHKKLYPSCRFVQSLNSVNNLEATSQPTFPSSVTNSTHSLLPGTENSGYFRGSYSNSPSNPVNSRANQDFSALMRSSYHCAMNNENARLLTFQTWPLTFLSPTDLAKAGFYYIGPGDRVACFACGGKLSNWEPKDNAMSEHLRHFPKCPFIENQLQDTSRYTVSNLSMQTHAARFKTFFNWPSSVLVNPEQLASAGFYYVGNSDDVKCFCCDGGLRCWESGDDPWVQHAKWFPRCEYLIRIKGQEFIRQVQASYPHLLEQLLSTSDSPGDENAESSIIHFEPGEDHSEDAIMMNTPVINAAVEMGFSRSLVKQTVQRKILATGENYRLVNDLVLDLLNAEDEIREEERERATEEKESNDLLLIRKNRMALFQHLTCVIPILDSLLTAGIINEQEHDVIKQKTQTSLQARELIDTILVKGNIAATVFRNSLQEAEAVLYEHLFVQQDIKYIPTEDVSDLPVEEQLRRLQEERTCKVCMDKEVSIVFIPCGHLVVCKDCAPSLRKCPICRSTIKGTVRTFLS

`CN[C@@H](C)C(=O)N[C@H]1CN(C(=O)Cc2ccccc2)CC[C@H]2CC[C@@H](C(=O)NC(c3ccccc3)c3ccccc3)N2C1=O.Cl` was tested, and the AUC [1] was 1985 µg/L, the Activity [2] was “Active” and the Activity [3] was “Dose-dependent effect”. The Cmax [4] was 532 nM, the Activity [5] was “Active” and the t1/2 [6] was 4.7 h. The Activity [7] was “Active” and the F [8] was 24%.

`CN[C@@H](C)C(=O)N[C@H]1CN(Cc2ccccc2)CC[C@H]2CC[C@@H](C(=O)NC(c3ccccc3)c3ccccc3)N2C1=O` showed a Ki [9] of 9.8 nM.

In the case of `CN[C@@H](C)C(=O)N[C@H]1CN(C)CC[C@H]2CC[C@@H](C(=O)NC(c3ccccc3)c3ccccc3)N2C1=O`, the Ki [9] is reported as 17.5 nM.

`CN[C@@H](C)C(=O)N[C@H]1CCCC[C@H]2CC[C@@H](C(=O)NC(c3ccccc3)c3ccccc3)N2C1=O.Cl` was tested, and the AUC [10] was 482 µg/L, the Cmax [11] was 545 nM and the F [12] was 14%. For the same compound, the t1/2 [13] was 1.7 h.

For `CN[C@@H](C)C(=O)N[C@H]1CNCC[C@H]2CC[C@@H](C(=O)NC(c3ccccc3)c3ccccc3)N2C1=O`, the IC50 [14] was 890 nM and the Ki [9] was 4.6 nM.
